# Measurements: paper PMC3500602 (Free radical research, 2011)
# Assays:
# [1] = MnTnHex-2-PyP^5+ levels in tumour and muscle by LCMS/MS; assay type: in vivo, Balb/c mice
# In short: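 Female Balb/c mice (6–8 weeks, ~22 g) bearing subcutaneous flank 4T1 tumours (10^6 cells), treated from ~200 mm3 for 15 days with porphyrin 1 mg/kg twice daily sc, with or without sodium ascorbate 2 g/kg twice daily ip given 1 h later. Tumour and opposite-leg muscle homogenised, deproteinised with 1% acetic acid in methanol, dried, reconstituted; porphyrin by LC-MS/MS, µM in homogenate.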
# [2] = cited from earlier work; for SOD activity log kcat (O2^·−): cyt c assay, 0.05 M phosphate buffer, pH 7.8, 25 ± 1°C
# [3] = system: 4T1 mouse breast carcinoma cells; assay: Clonogenic assay, 4T1; assay type: cell-based; details: 4T1, ascorbate 1 mM or MnTnHex-2-PyP^5+ 15 and 30 µM alone, 24 h
# [4] = system: HCT116 human colorectal carcinoma cells; assay: Clonogenic assay, HCT116; assay type: cell-based; details: HCT116, ascorbate 0.5 mM or MnTnHex-2-PyP^5+ 15 and 30 µM alone, 24 h
# [5] = system: human epithelial colorectal adenocarcinoma Caco-2; assay: WST-1-based cytotoxicity assay, Caco-2; assay type: cell-based; details: read-out: IC50 values for MnPs in the absence of ascorbate; Caco-2, 96 h, WST-1, no ascorbate
# [6] = system: 4T1 tumour cells; assay: LCMS/MS analysis of MnTnHex-2-PyP^5+ levels in 4T1 cells; assay type: in vitro ADME, mouse
# In short: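 4T1 cells at 1,440,000 per plate in 10 mL DMEM (high glucose, 10% FBS), attached 24 h (~80% confluence), then given 0.5 or 1 mM ascorbate, 5, 15 or 30 µM porphyrin, or combinations, for 24 h. PBS-rinsed, RIPA-lysed on ice, sonicated, spun; lysate porphyrin by LC-MS/MS normalised to Bradford protein. Intracellular concentration calculated assuming 2.19 µL cell volume/mg protein.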
# [7] = system: four tumour cell lines (Caco-2, HCT116, 4T1 and Hela); assay: WST-1-based cytotoxicity assay, statements across the four tumour cell lines; details: for toxicity of MnP in its own right: absence of ascorbate, 30 µM MnP, HCT116, 4T1, Hela; for cytotoxicity relative to MnTnHex-2-PyP^5+ in the presence of ascorbate: slopes of curves in Figure 5; for effect of low levels on the cell: Figures 5 and 6
# [8] = cited from earlier work
# [9] = system: SOD-deficient E. coli; details: cited from earlier work; for efficacy in protecting SOD-deficient E. coli: ortho vs meta
# [10] = Metal-centered reduction potential E1/2 for Mn^IIIP/Mn^IIP redox couple; assay type: physicochemical
# [11] = system: Caco-2 cells; assay: Identification of species involved in cytotoxicity; assay type: cell-based, human
# In short: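 Caco-2 cells at 10,000/well in alpha-MEM with 10% FBS; after 24 h at 37°C, 5% CO2, exposed to 30 µM Mn porphyrin, 3.3 mM ascorbate or both, with or without 1,500 units/mL catalase or 5 mM mannitol, for 96 h. Cells PBS-washed, WST-1 added for 2 h at 37°C, A450/595 read, % viability versus no-drug cells after cell-free blank subtraction.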
# [12] = n-octanol-water partition coefficient, log Pow; assay type: physicochemical
# [13] = plastic-backed silica-gel TLC plates, 1:1:8 = KNO3(sat):H2O:CH3CN; cited from earlier work
# [14] = Rate constant for the oxidation of Mn^IIP with oxygen; details: estimated from Mn^IITM-4-PyP^4+ value and structure-activity relationship
compound,measurement,setting,value
"CCCCCC[n+]1ccccc1-c1c2nc(c(-c3cccc[n+]3CCCCCC)c3ccc([n-]3)c(-c3cccc[n+]3CCCCCC)c3nc(c(-c4cccc[n+]4CCCCCC)c4ccc1[n-]4)C=C3)C=C2.[Mn+3] [MnTnHex-2-PyP^5+, Mn(III) meso-tetrakis(N-n-hexylpyridinium-2-yl)porphyrin]",enhancement of MnP accumulation by ascorbate in muscle,"[1]; MnP/ascorbate vs MnP treated mice, muscle",54%
same,enhancement of MnP accumulation by ascorbate in tumour,"[1]; MnP/ascorbate vs MnP treated mice, tumour",33%
same,accumulation in tumour relative to muscle from the opposite leg,"[1]; MnTnHex-2-PyP^5+ 1 mg/kg twice daily sc, tissue homogenates",higher accumulation in tumour
same,SOD activity log kcat (O2^·−),[2],7.48
same,"ability to produce colonies, single agent",[3],did not affect
same,"ability to produce colonies, single agent",[4],did not affect
same,IC50,[5],170 µM
same,MnP concentration in the cells relative to the medium,[6]; 30 µM MnP in medium,~ 4 times
same,more MnP found within cells with MnP/ascorbate compared to MnP alone,"[6]; 4T1 cells, depending on concentrations of ascorbate and porphyrin",≤ 29%
same,toxicity of MnP in its own right,[7],exerted toxicity
"CC[n+]1cccc(-c2c3nc(c(-c4ccc[n+](CC)c4)c4ccc([n-]4)c(-c4ccc[n+](CC)c4)c4nc(c(-c5ccc[n+](CC)c5)c5ccc2[n-]5)C=C4)C=C3)c1.[Mn+3] [MnTE-3-PyP^5+, Mn(III) meso-tetrakis(N-ethylpyridinium-3-yl)porphyrin, reference compound]",fold more lipophilic than ortho MnTE-2-PyP^5+,[8],10 fold
same,fold more accumulation within E. coli cell than MnTE-2-PyP^5+,[9],10 fold
same,efficacy in protecting SOD-deficient E. coli,[9],equally efficacious
"CC[n+]1ccccc1-c1c2nc(c(-c3cccc[n+]3CC)c3ccc([n-]3)c(-c3cccc[n+]3CC)c3nc(c(-c4cccc[n+]4CC)c4ccc1[n-]4)C=C3)C=C2.[Mn+3] [MnTE-2-PyP^5+, Mn(III) meso-tetrakis(N-ethylpyridinium-2-yl)porphyrin]",fold more potent SOD mimic than meta MnTE-3-PyP^5+,[2],10 fold
same,SOD activity log kcat (O2^·−),[2],7.76
same,IC50,[5],470 µM
same,efficacy in protecting SOD-deficient E. coli,[9],equally efficacious
same,E1/2 difference relative to MnTnHex-2-PyP^5+ (less positive / more negative),[10],~ 100 mV
same,cytotoxicity relative to MnTnHex-2-PyP^5+ in the presence of ascorbate,"[7]; 4T1, Hela",more cytotoxic
same,cytotoxicity relative to MnTnHex-2-PyP^5+ in the presence of ascorbate,"[7]; HCT116, Caco-2",equally
same,effect of low levels on the cell,[7],beneficial
"CCCCCC[n+]1cccc(-c2c3nc(c(-c4ccc[n+](CCCCCC)c4)c4ccc([n-]4)c(-c4ccc[n+](CCCCCC)c4)c4nc(c(-c5ccc[n+](CCCCCC)c5)c5ccc2[n-]5)C=C4)C=C3)c1.[Mn+3] [MnTnHex-3-PyP^5+, Mn(III) meso-tetrakis(N-n-hexylpyridinium-3-yl)porphyrin]",SOD activity log kcat (O2^·−),[2],6.64
same,IC50,[5],140 µM
same,toxicity of MnP by itself to Caco-2 cells,"[11]; Caco-2, 30 µM MnP, no ascorbate, Figure 9",less toxic
same,effect of mannitol on cytotoxicity,"[11]; Caco-2, 5 mM mannitol, 4 days",blocked significantly
same,accumulation within E. coli cell relative to MnTnHex-2-PyP^5+,[9]; absence of exogenous reductant,several-fold more
same,E1/2 difference relative to MnTE-2-PyP^5+ (more negative),[10],~150 mV
same,E1/2 difference relative to MnTnHex-2-PyP^5+ (less positive / more negative),[10],~ 250 mV
same,fold more lipophilic than MnTnHex-2-PyP^5+,[12],~ 10 fold
same,toxicity of MnP in its own right,[7],not significantly toxic
same,effect of low levels on the cell,[7],beneficial
"C[n+]1ccc(-c2c3nc(c(-c4cc[n+](C)cc4)c4ccc([n-]4)c(-c4cc[n+](C)cc4)c4nc(c(-c5cc[n+](C)cc5)c5ccc2[n-]5)C=C4)C=C3)cc1.[Mn+3] [MnTM-4-PyP^5+, Mn(III) meso-tetrakis(N-methylpyridinium-4-yl)porphyrin, reference compound]",SOD activity log kcat (O2^·−),[2],6.58
same,Lipophilicity Rf,[13],0.064
CC[n+]1ccccc1-c1c2nc(c(-c3cccc[n+]3CC)c3ccc([n-]3)c(-c3cccc[n+]3CC)c3nc(c(-c4cccc[n+]4CC)c4ccc1[n-]4)C=C3)C=C2.[Mn+2] [Mn^IITE-2-PyP^4+],rate constant for the reaction with O2,[14],80000 M⁻¹ s⁻¹
